# Experimental data from different studies.
# Protocols differ between the studies behind these lines.
# Target: Serine/threonine-protein kinase Chk1 (CHEK1, Homo sapiens, UniProt O14757)
# Residues used in one study (O14757 1-476): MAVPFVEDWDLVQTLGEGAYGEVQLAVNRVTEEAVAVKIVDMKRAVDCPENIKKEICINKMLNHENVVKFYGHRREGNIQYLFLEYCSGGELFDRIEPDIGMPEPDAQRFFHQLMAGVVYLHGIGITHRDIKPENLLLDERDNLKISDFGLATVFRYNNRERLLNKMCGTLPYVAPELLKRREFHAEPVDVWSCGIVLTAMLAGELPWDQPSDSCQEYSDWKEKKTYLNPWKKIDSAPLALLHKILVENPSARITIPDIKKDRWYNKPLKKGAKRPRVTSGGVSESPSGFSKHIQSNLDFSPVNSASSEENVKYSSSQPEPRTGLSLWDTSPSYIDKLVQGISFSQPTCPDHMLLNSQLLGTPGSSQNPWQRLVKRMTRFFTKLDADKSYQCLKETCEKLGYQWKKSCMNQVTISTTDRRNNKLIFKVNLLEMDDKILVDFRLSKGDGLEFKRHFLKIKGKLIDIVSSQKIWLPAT
SMILES,assay,conditions,measurement,result
Cc1cc(NC(=O)c2cccc3cc(-c4cccc5[nH]nc(N)c45)ccc23)ccc1F,"enzyme activity, inhibitor",0.1 µM,activity vs control,96%
CC(C)(C)c1nc(-c2cccc(NS(=O)(=O)c3c(F)cccc3F)c2F)c(-c2ccnc(N)n2)s1,"enzyme activity, inhibitor, radiometric",1 µM,remaining activity,100%
N#CCCc1ccc2c(c1)-c1[nH]c3ccc([N+](=O)[O-])cc3c1CC(=O)N2,cell-free assay,0.5 µM,remaining signal,45.1%
Cn1c(=O)n(-c2ccc(C(C)(C)C#N)cc2)c2c3cc(-c4cnc5ccccc5c4)ccc3ncc21,"enzyme activity, inhibitor",10 µM,remaining activity,146%
O=C1Nc2ccc(Cl)cc2C1=Cc1cc(Cl)c(O)c(Cl)c1,cell-free assay,0.5 µM,remaining signal,86.4%
O=C(Nc1cnn(-c2csc(C(=O)NC3COC3)c2)c1)Nc1ccccc1Cl,"enzyme activity, inhibitor",5 µM,remaining activity,98.7%
CN(C)C1CCN(CC#Cc2nn(C3CCCC3)c3nc(NCc4ccccc4)ncc23)C1 (stereo not drawn),"enzyme activity, inhibitor, FRET",0.1 µM,inhibition,2%
CNC(=O)Nc1ccc2c(c1)[C@@]1(CC2)OC(=O)N(CC(=O)N(Cc2ccc(F)cc2)[C@@H](C)C(F)(F)F)C1=O,"cell-free assay, competition with immobilised ligand",1 µM,remaining binding,100%
COc1cc(Nc2cnc(C#N)c(O[C@H](C)CN(C)C)n2)ncc1-c1cnn(C)c1,"enzyme activity, inhibitor, radiometric",10 µM,remaining activity,6%
C[C@@]1(Cc2ccc(C#N)cc2)C(=O)N(c2cc(Cl)cc(Cl)c2)c2ncc(C(=O)NC3(c4nc(C5CCC5)no4)CC3)n21,"cell-free assay, competition with immobilised ligand",1 µM,remaining binding,90%
CCN(CC)CCNC(=O)c1c(C)[nH]c(/C=C2\C(=O)Nc3ccc(F)cc32)c1C,cell-free assay,0.5 µM,remaining signal,29.2%
CO[C@@H](C)c1c(Nc2ccc([C@@H](N(C)C(=O)C3CCS(=O)(=O)CC3)C(F)(F)F)cc2)cnc2cc(Cl)nn12,"cell-free assay, competition with immobilised ligand",1 µM,remaining binding,95%
CC(C)(O)[C@H]1CC[C@H](Nc2ccc3ncc(-c4cccc(C(F)(F)F)c4)n3n2)CC1,"enzyme activity, inhibitor",1 µM,remaining activity,94.2%
Cc1ccc(NC(=O)c2ccc(CN3CCN(C)CC3)cc2)cc1Nc1nc(-c2cccnc2)cs1,cell-free assay,0.5 µM,remaining signal,110%
CS(=O)(=O)NCC[C@H](NC(=O)c1cncc2c1cnn2-c1ccc(F)cc1)c1ccnc(S(C)(=O)=O)c1,"cell-free assay, competition with immobilised ligand",1 µM,remaining binding,97%
CC(C)(C)C(=O)c1sc(NC2CCCCC2)nc1N,"enzyme activity, inhibitor",10 µM,remaining activity,80%
COc1ccc2cc(OCC3(C(=O)O)CN(C(=O)c4ccc(F)cc4)C3)ccc2c1,"cell-free assay, competition with immobilised ligand",1 µM,remaining binding,87%
FC(F)c1nc2ccccc2n1-c1nc(N2CCOCC2)nc(N2CCOCC2)n1,"enzyme activity, inhibitor",10 µM,remaining activity,90%
Cc1ccc(C(=O)Nc2ccc(CN3CCN(C)CC3)c(C(F)(F)F)c2)cc1C#Cc1cnc2cccnn12,"enzyme activity, inhibitor",23.5 nM,remaining activity,96%
Nc1c(C(=O)NCc2ccc(C(=O)NCCCC3CCCCC3)cc2)cnn1-c1ccccc1,"cell-free assay, competition with immobilised ligand",0.1 µM,remaining binding,100%
Cc1cnc(NC2CCOCC2)nc1-n1cnc(C(=O)NC(CN)c2cc(F)cc(Cl)c2)c1 (stereo not drawn),"enzyme activity, inhibitor, radiometric",1 µM,remaining activity,35%
CN(C)CC#Cc1ccc(OCCCc2sc(N3CCc4cccc(C(=O)Nc5nc6ccccc6s5)c4C3)nc2C(=O)O)c(F)c1,"cell-free assay, competition with immobilised ligand",1 µM,remaining binding,89%
C[C@@H]1CCN(C(=O)CC#N)C[C@@H]1N(C)c1ncnc2[nH]ccc12,"cell-free assay, inhibitor",0.5 µM,remaining signal,94.1%
COc1cc(Cl)c(C(=O)N[C@@H](CN[C@H]2CC[C@@H](N)CC2)Cc2ccc(C#N)cc2)cc1-c1ccc(CN[C@H](C)c2ccc(C)cc2)o1,"enzyme activity, inhibitor",1 µM,remaining activity,100%
